Test results from ChEMBL document CHEMBL1671756, “In vitro and in vivo antifungal susceptibilities of the Mucoralean fungus Cunninghamella” (2010).
≈ marks a conversion by molar mass, not a printed value. Calls of active or inactive are those of the source. The rule behind the calls is not given here.

Assays:
[1] = tested on: Cunninghamella bertholletiae; test: Antifungal activity against Cunninghamella bertholletiae UTHSC 05-2275 after 24 hrs by broth microdilution method; type: functional; settings: UTHSC 05-2275, 24 h
How it was run: (§1)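 CLSI broth microdilution for filamentous fungi. Isolates were stored at −80°C and subcultured on potato dextrose agar at 35°C. MICs were read after 24 h. […] The QC strain was Paecilomyces variotii ATCC 36257.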

[2] = tested on: Cunninghamella bertholletiae; test: Antifungal activity against Cunninghamella bertholletiae FMR-9598 after 24 hrs by broth microdilution method; type: functional; settings: FMR-9598, 24 h; how it was run: as §1
[3] = tested on: Cunninghamella bertholletiae; test: Antifungal activity against Cunninghamella bertholletiae UTHSC 04-2581 after 24 hrs by broth microdilution method; type: functional; settings: UTHSC 04-2581, 24 h; how it was run: as §1
[4] = tested on: Cunninghamella bertholletiae; test: Antifungal activity against Cunninghamella bertholletiae UTHSC 03-2241 after 24 hrs by broth microdilution method; type: functional; settings: UTHSC 03-2241, 24 h; how it was run: as §1
[5] = tested on: Cunninghamella bertholletiae; test: Antifungal activity against Cunninghamella bertholletiae UTHSC 06-1945 after 24 hrs by broth microdilution method; type: functional; settings: UTHSC 06-1945, 24 h; how it was run: as §1
[6] = Antifungal activity against Cunninghamella echinulata UTHSC 03-3725 after 24 hrs by broth microdilution method; type: functional; how it was run: as §1
[7] = Antifungal activity against Cunninghamella echinulata FMR 10974 after 24 hrs by broth microdilution method; type: functional; how it was run: as §1
[8] = Antifungal activity against Cunninghamella echinulata FMR 10973 after 24 hrs by broth microdilution method; type: functional; how it was run: as §1
[9] = Antifungal activity against Cunninghamella echinulata UTHSC 01-2298 after 24 hrs by broth microdilution method; type: functional; how it was run: as §1
[10] = tested on: Cunninghamella bertholletiae; test: Antifungal activity against Cunninghamella bertholletiae UTHSC 05-2275 infected in neutropenic OF1 mouse assessed as decreased fungal load in kidney at 50 mg/kg, po bid administered 1 day post infection measured after 4 to 5 days relative to untreated control; type: functional, organism-based; set-up: dose 50 mg/kg
How it was run: (§2)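 Neutropenic male OF1 mice (cyclophosphamide 200 mg/kg i.p. + 5-fluorouracil 150 mg/kg i.v., day −1) were infected i.v. with 1 × 10⁴ CFU. Ten mice per group were treated from day 1 and killed by CO₂ on day 5, or on day 4 if moribund. Half of each brain, lung and kidney was homogenized in 1 ml saline. Ten-fold dilutions were plated on PDA for 24 h at 35°C and counted as log₁₀ CFU/g.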

[11] = tested on: Cunninghamella bertholletiae; test: Antifungal activity against Cunninghamella bertholletiae UTHSC 05-2275 infected in neutropenic OF1 mouse assessed as increase in mouse survival rate at 50 mg/kg, po bid administered 1 day after infection for 7 days relative to untreated control; type: functional, organism-based; set-up: dose 50 mg/kg
How it was run: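 Male OF1 mice (~30 g) were made neutropenic with cyclophosphamide 200 mg/kg i.p. plus 5-fluorouracil 150 mg/kg i.v. 1 day before challenge. Challenge was 1 × 10⁴ CFU sporangiospores in 0.2 ml saline via the lateral tail vein. Mice got ceftazidime 5 mg/day s.c. on days 1–7. Dosing started 24 h post-challenge for 7 days. There were 10 mice/group, observed daily for 20 days. Kaplan-Meier analysis with log-rank test.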

[12] = tested on: Cunninghamella bertholletiae; test: Antifungal activity against Cunninghamella bertholletiae UTHSC 05-2275 infected in diabetic OF1 mouse assessed as increase in mouse survival rate at 25 mg/kg, po bid administered 1 day after infection for 7 days relative to untreated control; type: functional, organism-based; set-up: dose 25 mg/kg
How it was run: (§3)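 Male OF1 mice were made diabetic with streptozocin 210 mg/kg i.p. Diabetes was confirmed by blood glucose >250 mg/dl at day 10. Challenge was 1 × 10⁵ CFU in 0.2 ml saline i.v. (tail vein), with ceftazidime 5 mg/day s.c. on days 1–7. Treatment began 1 day after challenge for 7 days. There were 10 mice/group, checked daily for 20 days. Kaplan-Meier analysis with log-rank comparison.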

[13] = tested on: Cunninghamella bertholletiae; test: Antifungal activity against Cunninghamella bertholletiae UTHSC 05-2275 infected in diabetic OF1 mouse assessed as increase in mouse survival rate at 50 mg/kg, po bid administered 1 day after infection for 7 days relative to untreated control; type: functional, organism-based; set-up: dose 50 mg/kg; how it was run: as §3
[14] = tested on: Cunninghamella bertholletiae; test: Antifungal activity against Cunninghamella bertholletiae UTSCH 05-2275 infected in diabetic OF1 mouse assessed as decreased fungal load in lung at 50 mg/kg, po bid administered 1 day post infection measured after 4 to 5 days relative to untreated control; type: functional, organism-based; set-up: dose 50 mg/kg
How it was run: (§4)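 Diabetic OF1 mice (streptozocin 210 mg/kg i.p.; glucose >250 mg/dl) were infected i.v. with 1 × 10⁵ CFU, with ceftazidime cover. Ten per group were treated from day 1 and killed day 5, or day 4 if moribund. Half-organ homogenates (brain, lung, kidney) in 1 ml saline were serially diluted 10-fold on PDA, incubated 24 h at 35°C, and reported as log₁₀ CFU/g tissue.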

[15] = tested on: Cunninghamella bertholletiae; test: Antifungal activity against Cunninghamella bertholletiae UTSCH 05-2275 infected in diabetic OF1 mouse assessed as decreased fungal load in kidney at 50 mg/kg, po bid administered 1 day post infection measured after 4 to 5 days relative to untreated control; type: functional, organism-based; set-up: dose 50 mg/kg; how it was run: as §4
[16] = tested on: Cunninghamella bertholletiae; test: Antifungal activity against Cunninghamella bertholletiae UTHSC 05-2275 infected in neutropenic OF1 mouse assessed as decreased fungal load in lung at 25 mg/kg, po bid administered 1 day post infection measured after 4 to 5 days relative to untreated control; type: functional, organism-based; set-up: dose 25 mg/kg; how it was run: as §2
[17] = tested on: Cunninghamella bertholletiae; test: Antifungal activity against Cunninghamella bertholletiae UTHSC 05-2275 infected in neutropenic OF1 mouse assessed as decreased fungal load in kidney at 25 mg/kg, po bid administered 1 day post infection measured after 4 to 5 days relative to untreated control; type: functional, organism-based; set-up: dose 25 mg/kg; how it was run: as §2
[18] = tested on: Cunninghamella bertholletiae; test: Antifungal activity against Cunninghamella bertholletiae UTHSC 05-2275 infected in neutropenic OF1 mouse assessed as decreased fungal load in lung at 50 mg/kg, po bid administered 1 day post infection measured after 4 to 5 days relative to untreated control; type: functional, organism-based; set-up: dose 50 mg/kg; how it was run: as §2
[19] = tested on: Cunninghamella bertholletiae; test: Antifungal activity against Cunninghamella bertholletiae UTHSC 05-2275 infected in neutropenic OF1 mouse assessed as increase in mouse survival rate at 25 mg/kg, po bid administered 1 day after infection for 7 days relative to untreated control

Q: What does the source list for `CC[C@H](C)C[C@H](C)CCCCCCCCC(=O)N[C@H]1C[C@@H](O)[C@@H](NCCN)NC(=O)[C@@H]2[C@@H](O)CCN2C(=O)[C@H]([C@H](O)CCN)NC(=O)[C@H]([C@H](O)[C@@H](O)c2ccc(O)cc2)NC(=O)[C@@H]2C[C@@H](O)CN2C(=O)[C@H]([C@@H](C)O)NC1=O` [CASPOFUNGIN]?
A: MIC [1]: > 16 µg/mL; MIC [2]: > 16 µg/mL; MIC [3]: > 16 µg/mL; MIC [4]: > 16 µg/mL; MIC [5]: > 16 µg/mL; MIC [6]: > 16 µg/mL; MIC [7]: > 16 µg/mL; MIC [8]: > 16 µg/mL; MIC [9]: > 16 µg/mL

Q: What does the source list for `CCC(C)n1ncn(-c2ccc(N3CCN(c4ccc(OCC5COC(Cn6cncn6)(c6ccc(Cl)cc6Cl)O5)cc4)CC3)cc2)c1=O` (stereo not given) [ITRACONAZOLE]?
A: Activity [10]: inactive; Activity [11]: Active; Activity [12]: inactive; Activity [13]: Active; MIC [1]: 2 µg/mL (≈ 2.83 µM); MIC [2]: 8 µg/mL (≈ 11.3 µM); MIC [3]: 1 µg/mL (≈ 1.42 µM); MIC [4]: 1 µg/mL (≈ 1.42 µM); MIC [5]: 2 µg/mL (≈ 2.83 µM); MIC [6]: 2 µg/mL (≈ 2.83 µM); MIC [7]: > 16 µg/mL; MIC [8]: > 16 µg/mL; MIC [9]: > 16 µg/mL; Activity [14]: Active; Activity [15]: inactive; Activity [16]: Active; Activity [17]: inactive; Activity [18]: Active; Activity [19]: inactive

Q: Which MIC [1] does the source give for `C[C@@H](c1nc(-c2ccc(C#N)cc2)cs1)[C@](O)(Cn1cncn1)c1ccc(F)cc1F` [RAVUCONAZOLE] here?
A: > 16 µg/mL

Q: What about the MIC [2] of the same molecule?
A: > 16 µg/mL

Q: And the MIC [3]?
A: > 16 µg/mL

Q: What about the MIC [4] of the same molecule?
A: > 16 µg/mL

Q: And the MIC [5]?
A: > 16 µg/mL

Q: What about the MIC [6] of the same molecule?
A: > 16 µg/mL

Q: What about the MIC [7] of the same molecule?
A: > 16 µg/mL

Q: And the MIC [8]?
A: > 16 µg/mL

Q: And the MIC [9]?
A: > 16 µg/mL

Q: With `CN(C/C=C/C#CC(C)(C)C)Cc1cccc2ccccc12` [TERBINAFINE] as the molecule, how does the MIC [1] read?
A: 0.06 µg/mL (≈ 0.206 µM)

Q: What about the MIC [2] of the same molecule?
A: 0.06 µg/mL (≈ 0.206 µM)

Q: What about the MIC [3] of the same molecule?
A: 0.03 µg/mL (≈ 0.103 µM)

Q: What about the MIC [4] of the same molecule?
A: 0.03 µg/mL (≈ 0.103 µM)

Q: What about the MIC [5] of the same molecule?
A: 0.03 µg/mL (≈ 0.103 µM)

Q: And the MIC [6]?
A: 0.03 µg/mL (≈ 0.103 µM)

Q: What about the MIC [7] of the same molecule?
A: 0.06 µg/mL (≈ 0.206 µM)

Q: And the MIC [8]?
A: 0.06 µg/mL (≈ 0.206 µM)

Q: And the MIC [9]?
A: 0.06 µg/mL (≈ 0.206 µM)

Q: For `C[C@@H](c1ncncc1F)[C@](O)(Cn1cncn1)c1ccc(F)cc1F` [VORICONAZOLE], which MIC [1] is on record?
A: 16 µg/mL (≈ 45.8 µM)

Q: What about the MIC [2] of the same molecule?
A: > 16 µg/mL

Q: What about the MIC [3] of the same molecule?
A: 16 µg/mL (≈ 45.8 µM)

Q: And the MIC [4]?
A: 8 µg/mL (≈ 22.9 µM)

Q: What about the MIC [5] of the same molecule?
A: 16 µg/mL (≈ 45.8 µM)

Q: And the MIC [6]?
A: > 16 µg/mL

Q: And the MIC [7]?
A: > 16 µg/mL

Q: And the MIC [8]?
A: > 16 µg/mL

Q: What about the MIC [9] of the same molecule?
A: > 16 µg/mL
